Calls of active or inactive are those of the source. The rule behind the calls is not given here.
Columns and labels:
[1] = Metabolic stability in human liver microsomes assessed as half life; assay type: ADME, Microsome
[2] = target: T1, Transient receptor potential cation channel subfamily V member 1 (Homo sapiens, UniProt Q8NER1); test: Displacement of [3H]RTX from human TRPV1 receptor expressed in HEK293 cell membrane; assay type: cell membranes
[3] = Metabolic stability in rat liver microsomes assessed as half life; assay type: ADME, Microsome
[4] = target: T1, Transient receptor potential cation channel subfamily V member 1; test: Antagonist activity at human TRPV1 receptor assessed as inhibition of capsaicin-induced calcium flux by FLIPR; assay type: functional
Outline: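 Capsaicin-evoked Ca2+ flux in cells expressing TRPV1, read on a FLIPR with a Ca2+-sensitive fluorescent dye. Antagonism was taken as inhibition of the capsaicin response.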

[5] = target: T1, Transient receptor potential cation channel subfamily V member 1; test: Antagonist activity at human TRPV1 receptor assessed as inhibition of capsaicin-induced calcium flux at 1 uM by FLIPR; assay type: functional
[6] = Apparent permeability from apical to basolateral side of human Caco-2 cells; assay type: ADME, cell-based
[7] = tested on: Caco-2; test: Ratio of permeability from basolateral to apical over apical to basolateral side of human Caco-2 cells
[8] = target: Cytochrome P450 2D6 (Homo sapiens, UniProt P10635); test: Inhibition of recombinant CYP2D6; assay type: ADME
[9] = target: Cytochrome P450 3A4 (Homo sapiens, UniProt P08684); test: Inhibition of recombinant CYP3A4; assay type: ADME
Sequence of Cytochrome P450 3A4 (P08684 whole entry): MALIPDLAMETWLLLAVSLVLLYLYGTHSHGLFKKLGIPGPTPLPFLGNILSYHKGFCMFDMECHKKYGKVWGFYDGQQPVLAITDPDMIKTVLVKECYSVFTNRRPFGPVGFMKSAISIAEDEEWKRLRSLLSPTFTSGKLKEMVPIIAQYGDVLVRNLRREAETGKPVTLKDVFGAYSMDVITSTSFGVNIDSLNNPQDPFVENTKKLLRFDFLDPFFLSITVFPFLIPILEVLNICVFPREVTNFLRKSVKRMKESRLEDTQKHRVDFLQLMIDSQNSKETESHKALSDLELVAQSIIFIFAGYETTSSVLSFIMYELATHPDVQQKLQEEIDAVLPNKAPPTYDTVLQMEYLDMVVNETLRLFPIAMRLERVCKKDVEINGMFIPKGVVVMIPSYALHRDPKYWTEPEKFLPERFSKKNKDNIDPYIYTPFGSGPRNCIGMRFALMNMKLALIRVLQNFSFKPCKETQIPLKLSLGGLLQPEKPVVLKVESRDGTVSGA

T1 sequence (Q8NER1 whole entry): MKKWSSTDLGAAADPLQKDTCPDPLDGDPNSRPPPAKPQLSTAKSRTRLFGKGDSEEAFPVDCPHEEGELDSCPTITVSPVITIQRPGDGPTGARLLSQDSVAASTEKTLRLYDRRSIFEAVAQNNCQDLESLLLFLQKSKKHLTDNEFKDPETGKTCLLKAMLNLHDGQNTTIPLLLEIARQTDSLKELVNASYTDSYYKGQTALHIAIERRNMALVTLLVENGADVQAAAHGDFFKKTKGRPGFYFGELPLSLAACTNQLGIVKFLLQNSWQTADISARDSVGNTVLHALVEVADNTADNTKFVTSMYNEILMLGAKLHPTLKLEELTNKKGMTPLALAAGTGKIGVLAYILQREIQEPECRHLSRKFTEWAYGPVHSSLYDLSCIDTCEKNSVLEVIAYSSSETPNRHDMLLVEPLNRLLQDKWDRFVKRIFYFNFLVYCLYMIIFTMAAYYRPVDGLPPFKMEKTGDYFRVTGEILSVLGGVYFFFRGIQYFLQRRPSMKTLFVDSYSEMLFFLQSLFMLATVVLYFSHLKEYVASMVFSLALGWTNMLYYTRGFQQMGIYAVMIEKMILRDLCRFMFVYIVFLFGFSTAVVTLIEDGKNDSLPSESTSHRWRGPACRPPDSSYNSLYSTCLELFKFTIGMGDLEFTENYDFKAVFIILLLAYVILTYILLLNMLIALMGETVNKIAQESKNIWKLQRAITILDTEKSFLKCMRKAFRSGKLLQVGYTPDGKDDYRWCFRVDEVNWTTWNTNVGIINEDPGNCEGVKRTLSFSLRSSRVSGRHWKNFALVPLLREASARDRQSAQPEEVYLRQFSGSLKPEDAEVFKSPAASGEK
Sequence of Cytochrome P450 2D6 (P10635 whole entry): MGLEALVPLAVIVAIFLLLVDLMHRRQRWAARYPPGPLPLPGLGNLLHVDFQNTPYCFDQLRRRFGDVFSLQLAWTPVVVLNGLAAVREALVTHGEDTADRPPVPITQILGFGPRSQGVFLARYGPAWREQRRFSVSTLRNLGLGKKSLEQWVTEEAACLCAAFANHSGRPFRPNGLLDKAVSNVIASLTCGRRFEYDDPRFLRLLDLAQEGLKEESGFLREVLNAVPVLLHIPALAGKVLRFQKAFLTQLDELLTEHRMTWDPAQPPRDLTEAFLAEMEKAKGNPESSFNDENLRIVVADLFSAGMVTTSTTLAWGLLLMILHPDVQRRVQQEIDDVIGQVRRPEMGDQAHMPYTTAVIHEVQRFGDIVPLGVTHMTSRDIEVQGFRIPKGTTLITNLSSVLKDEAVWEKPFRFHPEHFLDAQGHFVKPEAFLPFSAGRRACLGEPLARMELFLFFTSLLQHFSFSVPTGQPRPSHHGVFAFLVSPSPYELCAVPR

Row | half-life [1] [min] | Ki [2] [nM] | half-life [3] [min] | Compound | other results
1 | 15.6 | 81 | 7.2 | O=C1COc2ccc(NC(=O)C3CCN(c4cccc(F)c4Br)CC3)cc2N1 | –
2 | – | 68 | – | O=C1COc2ccc(NC(=O)C3CCN(c4ccccc4C(F)(F)F)CC3)cc2N1 | –
3 | 81.7 | – | 19.4 | O=C1COc2ccc(NC(=O)C3CCN(c4cc(F)cc(F)c4)CC3)cc2N1 | –
4 | 27.7 | 97 | 4.4 | O=C1COc2ccc(NC(=O)C3CCN(c4cccc(Cl)c4)CC3)cc2N1 | –
5 | > 60 | 28 | 6.5 | Cc1cccc(N2CCC(C(=O)Nc3ccc4c(c3)NC(=O)CO4)CC2)c1C | –
6 | – | 142 | – | CC(C)(C)c1ccc(N2CCC(C(=O)Nc3ccc4c(c3)NC(=O)CO4)CC2)cc1 | –
7 | 58.9 | 49 | 63.8 | O=C1COc2ccc(NC(=O)C3CCN(c4cc(F)c(F)c(F)c4)CC3)cc2N1 | IC50 [4]: 59 nM

Further lines, the compound ahead of its results:

Row | Compound | half-life [1] [min] | Ki [2] [nM] | half-life [3] [min] | other results
8 | CC(=O)N1CCc2cc(NC(=O)C3CCN(c4cccc(C(F)(F)F)c4)CC3)ccc21 | – | – | – | IC50 [4]: > 9000 nM
9 | O=C1COc2ccc(NC(=O)C3CCN(c4cccc(C(F)(F)F)c4)CC3)cc2N1 | 17.3 | – | 2.8 | IC50 [4]: 180 nM
10 | CC(C)c1ccccc1N1CCC(C(=O)Nc2ccc3c(c2)NC(=O)CO3)CC1 | 11.4 | – | 9 | –
11 | O=C1COc2c(cccc2NC(=O)C2CCN(c3cc(F)c(F)c(F)c3)CC2)N1 | – | – | – | Activity [4]: inactive
12 | O=C1COc2cc(NC(=O)C3CCN(c4cc(F)c(F)c(F)c4)CC3)ccc2N1 | – | – | – | inhibition [5]: 55%
13 | O=C1COc2cccc(NC(=O)C3CCN(c4cc(F)c(F)c(F)c4)CC3)c2N1 | – | – | – | inhibition [5]: 9%
14 | CC1(C(=O)O)Oc2ccc(NC(=O)C3CCN(c4cc(F)c(F)c(F)c4)CC3)cc2NC1=O (stereo not drawn) | – | – | – | Activity [4]: inactive
15 | CCOC(=O)C1Oc2ccc(NC(=O)C3CCN(c4cc(F)c(F)c(F)c4)CC3)cc2NC1=O (stereo not drawn) | – | – | – | Activity [4]: inactive
16 | Cc1c(Cl)cccc1N1CCC(C(=O)Nc2ccc3c(c2)NC(=O)CO3)CC1 | – | 100 | – | –
17 | CN1C(=O)COc2ccc(NC(=O)C3CCN(c4cc(F)c(F)c(F)c4)CC3)cc21 | – | – | – | Activity [4]: inactive
18 | O=C(Nc1ccc2cc[nH]c2c1)C1CCN(c2cccc(C(F)(F)F)c2)CC1 | – | – | – | IC50 [4]: > 9000 nM
19 | O=C(Nc1ccc2c(c1)NC(=O)C(CCO)O2)C1CCN(c2cc(F)c(F)c(F)c2)CC1 (stereo not drawn) | 55 | – | 79 | Papp A→B [6]: 1.5 ×10⁻⁶ cm/s; Ratio [7]: 10.6; IC50 [4]: 5 nM; IC50 [8]: > 10000 nM; IC50 [9]: 3700 nM
20 | O=C1COc2ccc(NC(=O)C3CCN(c4ccc(F)c(F)c4)CC3)cc2N1 | 44.3 | – | 15.5 | –
21 | O=C(Nc1ccc2c(c1)NC(=O)C(C(=O)O)O2)C1CCN(c2cc(F)c(F)c(F)c2)CC1 (stereo not drawn) | – | – | – | Activity [4]: inactive
22 | COC(=O)CC1Oc2ccc(NC(=O)C3CCN(c4cc(F)c(F)c(F)c4)CC3)cc2NC1=O (stereo not drawn) | – | – | – | IC50 [4]: 890 nM
23 | O=C(O)CC1Oc2ccc(NC(=O)C3CCN(c4cc(F)c(F)c(F)c4)CC3)cc2NC1=O (stereo not drawn) | – | – | – | inhibition [5]: 5%
